Assay results: article PMC7196279 (Biomedicine & pharmacotherapy = Biomedecine & …, 2020)
pEC50: −log10 of the molar value. Where two headings read alike, the source gives them in different places. Bridges are numbered along the chain shown (N, C = ends). Where no end group is shown, it is not given here.

Tests used:
[1] = biological target: T1, macaque oxytocin receptor (qOTR) (Macaca mulatta, UniProt P56494); experiment: Ca2+ mobilization assay; format: cell-based
T1 sequence (P56494 1-389): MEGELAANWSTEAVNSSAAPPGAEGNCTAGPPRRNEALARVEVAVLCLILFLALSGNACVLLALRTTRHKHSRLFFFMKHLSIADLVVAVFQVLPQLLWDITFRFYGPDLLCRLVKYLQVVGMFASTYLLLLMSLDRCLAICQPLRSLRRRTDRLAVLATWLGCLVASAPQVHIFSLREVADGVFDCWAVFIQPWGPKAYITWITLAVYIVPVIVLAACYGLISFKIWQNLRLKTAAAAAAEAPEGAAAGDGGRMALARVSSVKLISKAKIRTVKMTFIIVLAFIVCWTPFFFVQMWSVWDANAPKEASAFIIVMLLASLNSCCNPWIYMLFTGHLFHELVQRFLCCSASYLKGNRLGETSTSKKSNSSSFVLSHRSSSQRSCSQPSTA

[2] = tested on: Ca^2+-activated K^+ channels; conditions: hOT receptor CHO cells, cited from earlier work
[3] = tested on: Ca^2+-activated K^+ channels; format: cell-based, Chinese hamster; conditions: tOT receptor CHO cells; for inhibition of AVP induced hyperpolarization / inhibition of Leu^8-OT induced hyperpolarization / inhibition of Pro^8-OT induced hyperpolarization: inhibitor pretreatment
Method in brief: (§1)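 Receptor-expressing CHO-K1 cells were loaded with FMP Blue in Locke's buffer (pH 7.4) at 37 °C for 35 min. Paxilline, TRAM-34 and/or apamin were then added, followed by 10 min more incubation. Baseline was read for 60 s, then log concentrations of agonist were added and ex 530/em 565 nm was read every 2 s for 200 s. NS-1619 or SKA-31 stimulation followed paxilline (30 μM) or TRAM-34 pretreatment respectively. Response was FMIN − F0. N = 3 experiments, 10 replicates per dose.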

[4] = tested on: Ca^2+-activated K^+ channels; format: cell-based, Chinese hamster; conditions: qOT receptor CHO cells; for inhibition of AVP induced hyperpolarization / inhibition of Leu^8-OT induced hyperpolarization / inhibition of Pro^8-OT induced hyperpolarization: inhibitor pretreatment
Method in brief: as §1

[5] = tested on: Ca^2+-activated K^+ channels; conditions: mOT receptor CHO cells, cited from earlier work
[6] = tested on: Ca^2+-activated K^+ channels; format: cell-based, Chinese hamster; conditions: mOT receptor CHO cells, inhibitor pretreatment
[7] = tested on: Ca^2+-activated K^+ channels; format: cell-based, Chinese hamster; conditions: hOT receptor CHO cells, inhibitor pretreatment
[8] = tested on: sarco/endoplasmic reticulum calcium ATPase (SERCA); format: cell-based; conditions: all four OT receptor cell lines, thapsigargin pretreatment
Method in brief: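 Cells were incubated with FMP Blue in Locke's buffer at 37 °C for 40 min. Thapsigargin was added, followed by 5 min more incubation. The membrane potential assay was then run with agonist concentration series. Fluorescence was read at ex 530/em 565 nm every 2 s for 200 s after a 60 s baseline. Response was FMIN − F0.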

[9] = tested on: sarco/endoplasmic reticulum calcium ATPase (SERCA); format: cell-based; conditions: all four lines, thapsigargin pretreatment 1 μM final concentration
Method in brief: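 Fluo-3 AM-loaded cells (60 min, 37 °C) were washed four times and treated with thapsigargin (1 μM final) for 5 min. The Ca2+ mobilization assay was then run with agonist concentration series, with untreated controls in parallel on the same plates. The Fluo-3 read was FMAX − F0. N = 3 experiments, five replicates per dose.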

[10] = biological target: Human Kappa-opioid (κO) receptor (Homo sapiens, UniProt P41145); experiment: Membrane potential assay in κOR-CHO cells; format: cell-based; conditions: κOR-CHO cells pretreated with pertussis toxin
Sequence of Human Kappa-opioid (κO) receptor (P41145 whole entry): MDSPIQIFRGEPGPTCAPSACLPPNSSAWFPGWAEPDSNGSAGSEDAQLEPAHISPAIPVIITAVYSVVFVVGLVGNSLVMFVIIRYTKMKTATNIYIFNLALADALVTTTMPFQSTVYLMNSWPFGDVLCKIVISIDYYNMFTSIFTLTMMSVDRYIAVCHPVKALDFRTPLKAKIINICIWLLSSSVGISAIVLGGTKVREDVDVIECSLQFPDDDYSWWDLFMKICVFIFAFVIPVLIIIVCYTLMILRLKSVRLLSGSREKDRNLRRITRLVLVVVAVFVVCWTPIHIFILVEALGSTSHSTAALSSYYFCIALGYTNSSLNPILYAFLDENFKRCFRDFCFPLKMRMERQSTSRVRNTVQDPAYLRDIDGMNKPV

Gi/o = format: cell-based; conditions: PTX 150 ng/ml

NC(=O)CC[C@@H]1NC(=O)[C@H](Cc2ccccc2)NC(=O)[C@H](Cc2ccc(O)cc2)NC(=O)[C@@H](N)CSSC[C@@H](C(=O)N2CCC[C@H]2C(=O)N[C@@H](CCCN=C(N)N)C(=O)NCC(N)=O)NC(=O)[C@H](CC(N)=O)NC1=O [AVP, arginine vasopressin] showed a pEC50 [1] of 7.30.

For Clc1ccccc1C(c1ccccc1)(c1ccccc1)n1cccn1 [TRAM-34], the “effect on hyperpolarizing response to KCa3.1 channel opener SKA31” value [2] is listed as “inhibited”, the “inhibition of SKA-31 hyperpolarization” value ([3]; 300 nM TRAM-34 pretreatment) is listed as 78% and the “inhibition of AVP induced hyperpolarization” value [3] is listed as 25%. For the same compound, the “inhibition of Leu^8-OT induced hyperpolarization” value [3] was 38%, the “inhibition of Pro^8-OT induced hyperpolarization” value [3] was 37% and the “inhibition of SKA-31 hyperpolarization” value ([4]; 300 nM TRAM-34 pretreatment) was 92%. For the same compound, the “effect on hyperpolarizing response to KCa3.1 channel opener SKA31” value [5] was “inhibited”, the “inhibition of AVP induced hyperpolarization” value [6] was 33% and the “inhibition of AVP induced hyperpolarization” value [7] was 61%.

For CC(C)(O)[C@H]1O[C@H]2CC[C@@]3(C)[C@@](O)(CC[C@H]4Cc5c([nH]c6ccccc56)[C@@]43C)C2=CC1=O [paxilline], the “effect on BKCa activator NS-1619 response” value [2] is given as “inhibited”, the “block of NS-1619 evoked hyperpolarization” value ([3]; 30 μM paxilline) is given as 80% and the “inhibition of AVP induced hyperpolarization” value [3] is given as 13%. The “inhibition of Leu^8-OT induced hyperpolarization” value [3] was 38%, the “inhibition of Pro^8-OT induced hyperpolarization” value [3] was 39% and the “block of NS-1619 evoked hyperpolarization” value ([4]; 30 μM paxilline) was 72%. The “inhibition of AVP induced hyperpolarization” value [4] was 20%, the “inhibition of Leu^8-OT induced hyperpolarization” value [4] was 46% and the “inhibition of Pro^8-OT induced hyperpolarization” value [4] was 35%. For the same compound, the “effect on BKCa activator NS-1619 response” value [5] was “inhibited”, the “inhibition of AVP induced hyperpolarization” value [6] was 20% and the “inhibition of AVP induced hyperpolarization” value [7] was 52%.

In the case of C/C=C(/C)C(=O)O[C@H]1C(C)=C2[C@H]([C@@H]1OC(=O)CCCCCCC)[C@@](C)(OC(C)=O)C[C@H](OC(=O)CCC)[C@@]1(O)[C@H]2OC(=O)[C@@]1(C)O [thapsigargin], the “effect on hyperpolarization produced by AVP, Leu^8-OT, and Pro^8-OT” value [8] was “eliminated” and the “effect on AVP and OT-analog evoked increases in Ca2+” value [9] was “blocked”.

For Pertussis toxin, the “effect on DynorphinA1-13-NH2 hyperpolarizing response” value [10] was “abolished”, the “effect on AVP induced hyperpolarization” value (Gi/o; any of the four cell lines (mOTR, tOTR, qOTR, hOTR)) was “did not inhibit” and the “effect on Leu^8-OT induced hyperpolarization” value (Gi/o; tOT or qOT receptor cell lines) was “did not inhibit”. For the same compound, the “effect on Pro^8-OT induced hyperpolarization” value (Gi/o; tOT or qOT receptor cell lines) was “did not inhibit”.

For “apamin: selective inhibitor of SKCa channels (CNCKAPETALCARRCQQH-NH2; disulfide 1-11, 3-15; UniProt P01500 28-45, looked up)”, the “contribution to (inhibition of) Leu^8-OT induced membrane hyperpolarization” value ([2]; apamin pretreatment) is given as no more than 15%, the “contribution to (inhibition of) Pro^8-OT induced membrane hyperpolarization” value ([2]; apamin pretreatment) is given as no more than 15% and the “inhibition of AVP induced hyperpolarization” value [3] is given as “did not significantly affect”. For the same compound, the “inhibition of Leu^8-OT induced hyperpolarization” value [3] was no more than 15%, the “inhibition of Pro^8-OT induced hyperpolarization” value [3] was no more than 15% and the “inhibition of AVP induced hyperpolarization” value ([3]; listed as Apamin) was no more than 15%. For the same compound, the “inhibition of AVP induced hyperpolarization” value [4] was “did not significantly affect”, the “inhibition of Leu^8-OT induced hyperpolarization” value [4] was no more than 15% and the “inhibition of Pro^8-OT induced hyperpolarization” value [4] was no more than 15%. For the same compound, the “inhibition of AVP induced hyperpolarization” value ([4]; listed as Apamin) was no more than 15%, the “contribution to (inhibition of) Leu^8-OT induced membrane hyperpolarization” value ([5]; apamin pretreatment) was no more than 15% and the “contribution to (inhibition of) Pro^8-OT induced membrane hyperpolarization” value ([5]; apamin pretreatment) was no more than 15%. The “inhibition of AVP induced hyperpolarization” value [6] was “did not significantly affect”, the “inhibition of AVP induced hyperpolarization” value ([6]; listed as Apamin) was no more than 15% and the “inhibition of AVP induced hyperpolarization” value [7] was “did not significantly affect”. The “inhibition of AVP induced hyperpolarization” value ([7]; listed as Apamin) was no more than 15%.
